Reference: ChEMBL document CHEMBL1144321, “Synthesis and evaluation of novel peripherally restricted kappa-opioid receptor agonists” (Bioorg Med Chem Lett, 2005)

Key:
Rattus norvegicus = experiment: In vivo inhibition of formalin induced flinching after intra paw dosing of compound at 300 ug
Mus musculus = experiment: Effective dose that induced platform sedation after subcutaneous administration in mice; format: functional; conditions: sc
Procedure, shortened: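 Mice screened first for baseline latency to step fully off a slightly raised platform (11 × 8 × 3 cm); animals with baseline >15 s excluded. Drug or vehicle (20% aqueous creamaphor) given s.c. at back of neck; latency retested 20 min later, 30 s cut-off. % sedation = (test − baseline)/(30 s − baseline) × 100; ED50 from dose–response.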

**Q.** What does the source list for `CN(C(=O)Cc1ccc(C(F)(F)F)cc1)C(CN1CCCC1)c1cccc(OCC(=O)OC(C)(C)C)c1` (racemic)?
**A.** Inhibition (Rattus norvegicus): 84%; ED50 (Mus musculus): 140 mg/kg

**Q.** `CN(C(=O)Cc1ccc(C(F)(F)F)cc1)C(CN1CCCC1)c1cccc(OCC(=O)O)c1` (racemic) was tested. Which Inhibition (Rattus norvegicus) did it give?
**A.** 93%

**Q.** What about the ED50 (Mus musculus) of the same compound?
**A.** > 300 mg/kg

**Q.** With `CN(C(=O)Cc1ccc(Cl)c(Cl)c1)C(CN1CCCC1)c1cccc(OCC(=O)O)c1` (stereo not given) [ICI-204448] as the compound, how does the ED50 (Mus musculus) read?
**A.** 5.2 mg/kg

**Q.** For `CN(C(=O)Cc1ccc(C(F)(F)F)cc1)[C@H](CN1CCCC1)c1cccc(NS(N)(=O)=O)c1`, which Inhibition (Rattus norvegicus) is on record?
**A.** 73%

**Q.** What about the ED50 (Mus musculus) of the same compound?
**A.** 13 mg/kg

**Q.** For `COc1cccc(C(CN2CCCC2)N(C)C(=O)Cc2ccc(C(F)(F)F)cc2)c1` (racemic), which Inhibition (Rattus norvegicus) is on record?
**A.** 99%

**Q.** With `CN(C(=O)Cc1ccc(C(F)(F)F)cc1)[C@H](CN1CCCC1)c1cccc(NS(C)(=O)=O)c1` as the compound, how does the Inhibition (Rattus norvegicus) read?
**A.** 77%

**Q.** What about the ED50 (Mus musculus) of the same compound?
**A.** 89 mg/kg

**Q.** For `CN(C(=O)Cc1ccc(C(F)(F)F)cc1)[C@H](CN1CCCC1)c1cccc(NC(=O)CCC(=O)O)c1`, which Inhibition (Rattus norvegicus) is on record?
**A.** 73%

**Q.** And the ED50 (Mus musculus)?
**A.** 47 mg/kg

**Q.** Which Inhibition (Rattus norvegicus) does the source give for `CN(C(=O)Cc1ccc(C(F)(F)F)cc1)C(CN1CCCC1)c1cccc(O)c1` (racemic) here?
**A.** 99%

**Q.** Which results are given for `CN(C(=O)Cc1ccc(C(F)(F)F)cc1)[C@H](CN1CCCC1)c1ccccc1`?
**A.** Inhibition (Rattus norvegicus): 92%; ED50 (Mus musculus): 0.13 mg/kg
